Reference: ChEMBL document CHEMBL2010640, “Perturbing pro-survival proteins using quinoxaline derivatives: a structure-activity relationship study” (Bioorg Med Chem, 2012)
Activity calls are given as the source filed them. No cut-off for these calls is given here.

Key:
[1] = system: HeLa; assay: Induction of apoptosis in human HeLa cells overexpressing Bad3SA at 10 uM after 12 hrs by Hoechst staining; format: functional, cell-based
In short: (§1)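 Doxycycline-inducible HeLa lines (Dox-GFP, Dox-Noxa, Dox-Bad3SA) induced with doxycycline (1 μg/mL) for 3 h, then treated for a further 12 h; ABT-737 tested at 1 μM, other compound at 10 μM, DMSO vehicle. Cells fixed and Hoechst-stained; condensed nuclei counted to give percent cell death.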

[2] = target: Induced myeloid leukemia cell differentiation protein Mcl-1 (Homo sapiens) (UniProt Q07820); assay: Inhibition of Mcl-1 in doxycyclin-stimulated human HeLa cells overexpressing Bad3SA assessed as increase in caspase3/7 activity at 50 uM after 6 hrs by luminescence analysis; format: cell-based
Induced myeloid leukemia cell differentiation protein Mcl-1 (Homo sapiens), sequence (Q07820 whole entry): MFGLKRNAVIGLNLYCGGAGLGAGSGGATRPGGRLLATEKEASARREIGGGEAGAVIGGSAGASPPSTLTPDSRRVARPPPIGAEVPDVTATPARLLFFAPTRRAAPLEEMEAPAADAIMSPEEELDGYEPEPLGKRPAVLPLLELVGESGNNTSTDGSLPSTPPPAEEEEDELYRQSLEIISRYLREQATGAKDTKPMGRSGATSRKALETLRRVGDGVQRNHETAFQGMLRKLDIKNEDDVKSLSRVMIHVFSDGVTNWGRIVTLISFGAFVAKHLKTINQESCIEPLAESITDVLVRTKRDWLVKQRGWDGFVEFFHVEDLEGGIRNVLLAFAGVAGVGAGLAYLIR
In short: (§2)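 Dox-Bad3SA HeLa cells (Bad3SA expressed under doxycycline control) exposed to compound for 6 h, with doxycycline or without it. Caspase 3/7 activity read as Caspase-Glo luminescence 1 h after adding reagent. Raw luminescence was normalized to alamarBlue fluorescence to correct for cell number.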

[3] = target: Induced myeloid leukemia cell differentiation protein Mcl-1 (Homo sapiens) (UniProt Q07820); assay: Inhibition of Mcl-1 in human HeLa cells overexpressing Bad3SA assessed as increase in caspase3/7 activity at 50 uM after 6 hrs by luminescence analysis; format: cell-based; in short: as §2
[4] = system: HeLa; assay: Induction of apoptosis in human HeLa cells assessed as caspase activation at 1 to 10 uM by Hoechst staining; format: functional, cell-based
In short: (§3)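 HeLa cells, 2000 cells/well, treated 6 h (ABT-737 1 μM; other compounds 10 μM, alone or combined); Caspase-Glo 3/7 reagent added, luminescence read after 1 h, RLU normalized to alamarBlue fluorescence. Separately, cell death across doses of the combination scored by Hoechst staining.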

[5] = system: HeLa; assay: Induction of apoptosis in human HeLa cells assessed as caspase activation at 1 uM by Hoechst staining; format: functional, cell-based; in short: as §3
[6] = system: HeLa; assay: Induction of apoptosis in human HeLa cells assessed as decrease in XIAP expression at 10 uM by Western blot analysis; format: functional, cell-based
In short: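 HeLa cells treated 24 h, media and trypsinized cells pooled, lysed in RIPA buffer (pH 8.0); SDS-PAGE and Western blot for XIAP, α-tubulin as loading control.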

[7] = target: Induced myeloid leukemia cell differentiation protein Mcl-1 (Homo sapiens) (UniProt Q07820); assay: Induction of Mcl-1-mediated apoptosis in doxycyclin-stimulated human HeLa cells expressing GFP at 10 uM after 12 hrs by Hoechst staining; format: cell-based; in short: as §1
[8] = target: Bcl-2-like protein 1 (Homo sapiens) (UniProt Q07817); assay: Induction of Bcl-xL-mediated apoptosis in doxycyclin-stimulated human HeLa cells overexpressing Noxa at 10 uM after 12 hrs by Hoechst staining; format: cell-based; in short: as §1
Bcl-2-like protein 1 (Homo sapiens), sequence (Q07817 whole entry): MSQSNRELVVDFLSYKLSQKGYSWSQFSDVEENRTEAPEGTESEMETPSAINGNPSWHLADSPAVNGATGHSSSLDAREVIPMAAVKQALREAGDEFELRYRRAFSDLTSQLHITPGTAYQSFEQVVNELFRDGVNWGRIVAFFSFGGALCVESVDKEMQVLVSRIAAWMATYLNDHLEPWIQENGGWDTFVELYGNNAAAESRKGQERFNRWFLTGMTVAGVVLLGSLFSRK

[9] = target: Induced myeloid leukemia cell differentiation protein Mcl-1 (Homo sapiens) (UniProt Q07820); assay: Induction of Mcl-1-mediated apoptosis in doxycyclin-stimulated human HeLa cells overexpressing Bad3SA at 10 uM after 12 hrs by Hoechst staining; format: cell-based; in short: as §1
[10] = system: HeLa; assay: Induction of apoptosis in human HeLa cells expressing Bcl-xL assessed as decrease in Mcl-1 level at 1 to 10 uM by Western blot analysis; format: functional, cell-based; settings: TDE = time-dependent effect
In short: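 HeLa cells exposed to 1, 5 or 10 μM for 12 h (dose response), and Bcl-xL-overexpressing HeLa cells exposed to 10 μM for 3, 6 or 12 h (time course); lysates resolved by SDS-PAGE and blotted for Mcl-1, Bcl-xL and Bcl-2, actin as loading control, DMSO vehicle.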

[11] = system: HeLa; assay: Induction of apoptosis in human HeLa cells assessed as decrease in Mcl-1 level after 12 hrs by Western blot analysis

O=C(Nc1ccc(Br)cc1)Nc1ccc2nc(-c3ccccn3)c(-c3ccccn3)nc2c1
Activity [1]: inactive

O=C(Nc1ccc(Br)cc1)Nc1ccc2nc(-c3ccccc3)c(-c3ccccc3)nc2c1
Activity [1]: Active

CC[C@@]1(O)C(=O)OCc2c1cc1n(c2=O)Cc2cc3ccccc3nc2-1
inhibition [2]: Active
inhibition [3]: inactive

O=C(Nc1ccc(Br)cc1)Nc1ccc2nc(-c3cccs3)c(-c3cccs3)nc2c1
Activity [1]: inactive

Cc1nc2ccc(NC(=O)Nc3ccc(Br)cc3)cc2nc1C
Activity [4]: inactive
Activity [1]: inactive

CN(C)CC[C@H](CSc1ccccc1)Nc1ccc(S(=O)(=O)NC(=O)c2ccc(N3CCN(Cc4ccccc4-c4ccc(Cl)cc4)CC3)cc2)cc1[N+](=O)[O-]
Activity [5]: inactive

O=C(Nc1ccc(Br)cc1)Nc1ccc2nc(-c3ccco3)c(-c3ccco3)nc2c1
Activity [6]: Active
Activity [4]: inactive
Activity [1]: Active
Activity [7]: inactive
Activity [8]: inactive
Activity [9]: Active
Activity [10]: tde
Activity [11]: Dose-dependent effect

O=C(Nc1ccccc1)Nc1ccc2nccnc2c1
Activity [1]: inactive

O=C(Nc1cccc(Br)c1)Nc1ccc2nc(-c3ccco3)c(-c3ccco3)nc2c1
Activity [1]: Active

O=C(Nc1ccc2nc(-c3ccco3)c(-c3ccco3)nc2c1)Nc1ccccc1Br
Activity [1]: inactive
